Experimental data published in article PMC11542726 (Methods in enzymology, 2024).
“Also recorded” adds a separate entry of the source.

Assays:
Crk SH2 [1] = assay: Fluorescence polarization; format: mouse Crk protein 1 – 118 identical to human CRK protein; conditions: direct binding; various concentrations of FAM-conjugated peptides titrated into 4 nM Crk SH2, 20 mM HEPES pH 7.5, 0.025% Triton X-100; 384-well, 480-nm excitation, 535-nm emission; repeated at least three times; Figure 6A
Crk SH2 vs CrkL SH2 = assay: Comparison of affinity of FAM-DVpYDVPP for Crk SH2 vs CrkL SH2; format: binding, mouse; conditions: comparison in words; assay and values not given
Crk SH2 [2] = assay: Differential scanning fluorimetry; format: binding, mouse Crk protein 1 – 118 identical to human CRK protein; conditions: 10 μM Crk SH2, 10X SYPRO Orange, peptides 0-300 μM, 50 mM HEPES, pH 7.5, 150 mM NaCl; 25 to 95°C at 0.2°C/s; Figure 6B
Procedure, shortened: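 Before dye addition, Crk SH2 (10 μM final) is preincubated with peptides, dispensed from DMSO or buffer, for 30 min at room temperature. SYPRO Orange is then added and samples are melted. Tm is taken from the fluorescence curve or its first derivative as the half-unfolded point. ΔTm is the change in Tm on ligand binding. A DMSO series of 0–2% was also run.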

Crk SH2 [3] = assay: FP competition assay: unlabeled peptides vs FAM-DVpYDVPP; format: binding, mouse Crk protein 1 – 118 identical to human CRK protein; conditions: 4 nM FAM-labeled phosphorylated peptide, 150 nM Crk SH2, unlabeled competitor peptides; data not shown
Procedure, shortened: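 Polarization is read as mP values. For each unlabeled peptide, the concentration giving 50% displacement of the FAM probe is obtained by non-linear regression.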

Substance | Increase in FP / polarization (mP) (Crk SH2 [1]) | Relative affinity, Crk SH2 vs CrkL SH2 (Crk SH2 vs CrkL SH2) | Shift of thermal unfolding curve / Tm (Crk SH2 [2]) | Competition of binding of Crk SH2 with FAM-DVpYDVPP (Crk SH2 [3])
FAM-DVYDVPP | no significant increase in FP is observed; also recorded: No polarization is detected |  |  | 
FAM-DVpYDVPP | a significant increase in FP is measured | Crk SH2 showed a higher affinity |  | 
DVpYDVPP-OH |  |  | shift to the right; also recorded: unfolding curves shifted | effectively competed out
DVYDVPP |  |  | no significant shift in Tm was observed; also recorded: no significant binding | much less significantly
DVFDVPP-OH |  |  |  | much less significantly
